We go through two compounds from ChEMBL document CHEMBL5150021, “Identification of 5-(Aryl/Heteroaryl)amino-4-quinolones as Potent Membrane-Disrupting Agents to Combat Antibiotic-Resistant Gram-Positive Bacteria” (J Med Chem, 2022).

Molecules are shown by their SMILES. Values after ≈ are worked out from the molar mass of the structure shown. Active and inactive are the calls of the source. The calls are words filed in the database; no cut-off is given here. Bounds are passed on as bounds.

Data set [1] has as its system Enterococcus faecalis. Nature of the data set: Antibacterial activity against Enterococcus faecalis DHMC #1 assessed as inhibition of bacterial growth incubated for 24 hrs by CLSI based method. It counts as functional. Summed up:
(§1)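 Broth microdilution per CLSI. Equal volume of twofold serial compound dilutions added. Incubated stationary at 37 °C for 24 h. MIC taken as lowest concentration giving complete inhibition of visible growth. Oxacillin control for Gram-positives, ceftriaxone for Gram-negatives.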

In data set [2] the test system is Cell membrane. Nature of the data set: Induction of cell membrane damage in Staphylococcus aureus USA300 assessed as membrane wrinkling at 1 times MIC measured after 1 hrs by TEM analysis. Summed up: (§2)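 Fixed in glutaraldehyde/paraformaldehyde in cacodylate pH 7.4, post-fixed with osmium tetroxide, stained with uranyl acetate, resin-embedded, thin-sectioned and imaged by TEM.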

In data set [3] the test system is Staphylococcus aureus. Nature of the data set: Antibacterial activity against methicillin resistant Staphylococcus aureus FPR3757 assessed as inhibition of bacterial growth incubated for 24 hrs in presence of 10% FBS by CLSI based method. It counts as functional. In short, it runs like this: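 CLSI broth microdilution against MRSA FPR3757 (USA300) in Mueller–Hinton broth supplemented with 10% serum (fetal bovine or mouse). Inoculum 10⁶ CFU/mL with twofold serial compound dilutions, stationary incubation at 37 °C for 24 h. MIC read as lowest concentration with complete inhibition of visible growth.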

Data set [4] deals with Staphylococcus aureus. Nature of the data set: Antibacterial activity against methicillin resistant Staphylococcus aureus FPR3757 assessed as inhibition of bacterial growth incubated for 24 hrs by CLSI based method. It counts as functional. Conditions: read-out: MIC100. Summed up: (§3)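 It was mixed 1:1 with twofold serial compound dilutions and incubated stationary at 37 °C for 24 h. MIC was the lowest concentration giving complete inhibition of observable growth, with an oxacillin control.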

Data set [5] relates to Staphylococcus epidermidis. Nature of the data set: Antibacterial activity against Staphylococcus epidermidis NIF104008 assessed as inhibition of bacterial growth incubated for 24 hrs by CLSI based method. It counts as functional. In short, it runs like this: as §1
For data set [6], the system named is Staphylococcus aureus. Nature of the data set: Antibacterial activity against methicillin-resistant Staphylococcus aureus MW2 assessed as inhibition of bacterial growth incubated for 24 hrs by CLSI based method. It counts as functional. Summed up:
as §1

For data set [7], the system named is Staphylococcus simulans. Nature of the data set: Antibacterial activity against Staphylococcus simulans assessed as inhibition of DNA synthesis at 0.5 to 5 times MIC measured upto 60 mins by [3H]-thymidine incorporation based scintillation counter analysis. It counts as functional, organism-based. Conditions: DDE = dose-dependent effect. In short, it runs like this:
(§4)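 S. simulans was grown in cation-adjusted Mueller–Hinton medium at 37 °C. […] Samples were taken at 0–60 min, precipitated with ice-cold 10% TCA, filtered and counted. Inhibition at 60 min is relative to DMSO control; triplicate.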
Background: Incorporation of labelled thymidine or its analogues reports DNA synthesis.

Data set [8] has as its system Staphylococcus aureus. Nature of the data set: Antibacterial activity against methicillin-resistant Staphylococcus aureus NRS71 assessed as inhibition of bacterial growth incubated for 24 hrs by CLSI based method. The class given is functional. Summed up:
as §1

Data set [9] is described as follows: Induction of drug resistance in Staphylococcus aureus FPR3757 assessed as increase in MIC incubated for 65 days (reference value: 0.25 ug/ml). It counts as functional. Particulars: FPR3757, 1560 h, time 65 day.
In data set [10] the test system is Staphylococcus simulans. Nature of the data set: Antibacterial activity against Staphylococcus simulans assessed as inhibition of protein synthesis at 5 times MIC measured upto 60 mins by [3H]-L-isoleucine incorporation based scintillation counter analysis. The class given is functional. Particulars: 1 h. In short, it runs like this: (§5)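 Aliquots taken 0–60 min, precipitated with ice-cold 10% TCA, filtered, washed, scintillation counted. Percent inhibition is relative to DMSO control at 60 min; triplicate.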

Data set [11] concerns Staphylococcus aureus. Nature of the data set: microbe, parasite or virus in culture. Conditions: USA300 FPR3757, 24 h.
The next data set concerns Enterococcus faecium. Nature of the data set: Antibacterial activity against Enterococcus faecium ATCC19579 assessed as inhibition of bacterial growth incubated for 24 hrs by CLSI based method. The class given is functional. In short, it runs like this:
as §1

Data set [12] has as its system Staphylococcus aureus. Nature of the data set: Antibacterial activity against methicillin-resistant Staphylococcus aureus N315 assessed as inhibition of bacterial growth incubated for 24 hrs by CLSI based method. It counts as functional. In short, it runs like this: as §1
Data set [13] concerns Cell membrane. Nature of the data set: Induction of cell membrane damage in Staphylococcus aureus USA300 assessed as cross-wall-septum formation with reduced splitting at 1 times MIC measured after 10 mins by TEM analysis. It counts as subcellular.
In a further data set the test system is Candida albicans. Nature of the data set: Antifungal activity against Candida albicans SC5314 assessed as inhibition of bacterial growth incubated for 24 hrs by CLSI based method. The class given is functional. In short, it runs like this:
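Broth microdilution per CLSI. It is mixed 1:1 with twofold serial compound dilutions and incubated stationary at 35 °C for 24 h. MIC is read as the lowest concentration with no observable growth.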

For another data set, the system named is Escherichia coli. Nature of the data set: Antibacterial activity against Escherichia coli DHMC-1 assessed as inhibition of bacterial growth incubated for 24 hrs by CLSI based method. The class given is functional. Summed up:
as §1

Data set [14] deals with Cell membrane. Nature of the data set: Induction of cell membrane damage in Staphylococcus aureus USA300 assessed as mesosome-like membrane inclusions at 1 times MIC measured after 1 hrs by TEM analysis. In short, it runs like this:
as §2

Data set [15] deals with Staphylococcus simulans. Nature of the data set: Antibacterial activity against Staphylococcus simulans assessed as inhibition of cell wall synthesis at 5 times MIC measured upto 60 mins by [3H]-glucosamine incorporation based scintillation counter analysis. The class given is functional. Particulars: 1 h. In short, it runs like this: as §5
For a further data set, the system named is Enterobacter cloacae. Nature of the data set: Antibacterial activity against Enterobacter cloacae ND-21 assessed as inhibition of bacterial growth incubated for 24 hrs by CLSI based method. It counts as functional. Summed up:
as §1

For data set [16], the system named is Staphylococcus simulans. Nature of the data set: Antibacterial activity against Staphylococcus simulans assessed as inhibition of protein synthesis at 0.5 to 5 times MIC measured upto 60 mins by [3H]-L-isoleucine incorporation based scintillation counter analysis. It counts as functional, organism-based. Conditions: DDE = dose-dependent effect. Summed up: as §4

For data set [17], the system named is Staphylococcus simulans. Nature of the data set: Antibacterial activity against Staphylococcus simulans assessed as inhibition of DNA synthesis at 5 times MIC measured upto 60 mins by [3H]-thymidine incorporation based scintillation counter analysis. The class given is functional. Conditions: 1 h. Summed up:
as §5

Data set [18] concerns Staphylococcus aureus. Nature of the data set: Antibacterial activity against methicillin-resistant Staphylococcus aureus COL assessed as inhibition of bacterial growth incubated for 24 hrs by CLSI based method. The class given is functional. In short, it runs like this:
as §1

Data set [19] deals with Cell membrane. Nature of the data set: Induction of cell membrane damage in Staphylococcus aureus USA300 assessed as bulging of the septum at 1 times MIC measured after 1 hrs by TEM analysis. In short, it runs like this:
as §2

Data set [20] concerns Enterococcus faecalis. Nature of the data set: Antibacterial activity against Enterococcus faecalis ATCC700802 assessed as inhibition of bacterial growth incubated for 24 hrs by CLSI based method. It counts as functional. In short, it runs like this: as §1
In data set [21] the test system is Staphylococcus simulans. Nature of the data set: Antibacterial activity against Staphylococcus simulans assessed as inhibition of RNA synthesis at 0.5 to 5 times MIC measured upto 60 mins by [3H]-uridine incorporation based scintillation counter analysis. Particulars: DDE = dose-dependent effect. The class given is functional, organism-based. In short, it runs like this:
as §4

Data set [22] deals with Staphylococcus simulans. Nature of the data set: Antibacterial activity against Staphylococcus simulans assessed as inhibition of RNA synthesis at 5 times MIC measured upto 60 mins by [3H]-uridine incorporation based scintillation counter analysis. Particulars: 1 h. It counts as functional. In short, it runs like this:
as §5

The test system of data set [23] is Staphylococcus aureus. Nature of the data set: Antibacterial activity against community-associated methicillin-resistant Staphylococcus aureus USA300 FPR3757 assessed as inhibition of bacterial growth incubated for 24 hrs by CLSI based method. The class given is functional. Summed up:
as §3

For the next data set, the system named is Klebsiella pneumoniae. Nature of the data set: Antibacterial activity against Klebsiella pneumoniae 7117 assessed as inhibition of bacterial growth incubated for 24 hrs by CLSI based method. It counts as functional. Summed up:
as §1

The test system of data set [24] is Vero. Nature of the data set: Cytotoxicity against African green monkey Vero cells assessed as increase in LDH release at 0.47 to 30 uM incubated for 24 hrs. It counts as toxicity, cell-based. Particulars: chlorocebus sabaeus, dose 0.47-30 µM. In short, it runs like this: (§6)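 Confluent Vero cells (maintained in RPMI 1640 + 10% FBS, 37 °C, 5% CO2) exposed to compound at 0.47–30 μM (twofold dilutions) in serum-free medium for 24 h at 37 °C. LDH in supernatant is measured colorimetrically at 490 nm and expressed as percent of 2% detergent positive control.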
Background: LDH leaks from cells whose membrane has failed.

The subject of data set [25] is Vero. Nature of the data set: Cytotoxicity against African green monkey Vero cells assessed as increase in LDH release at 30 uM incubated for 24 hrs relative to control. The class given is toxicity, cell-based. Particulars: chlorocebus sabaeus. Summed up: as §6
The nature of data set [26]: Kinetic aqueous solubility of the compound in DPBS at pH 7.4 at 100 ug/ml measured after 6 hrs by LC-MS/MS analysis. The class given is physicochemical. Particulars: DPBS, pH 7.4, dose 100 µg/ml, read-out: Kinetic_solubility.
Data set [27] can be described thus: Protein binding in human plasma at […] incubated for 4 hrs under shaking condition by LC-MS/MS based equilibrium dialysis method. It counts as ADME, cell-free. Summed up:
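Rapid equilibrium dialysis (8k MWCO). Compound is spiked into human plasma at 10 μg/mL and dialysed against DPBS pH 7.4 with shaking for 4 h at 37 °C. Matrices are matched, proteins precipitated with methanol containing internal standard, and both chambers quantified by LC-MS/MS against a calibration curve. Percent free and bound are calculated from chamber concentrations.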
(In equilibrium dialysis only unbound substance equilibrates across the membrane.)

On to `FC(F)(F)c1ccc(Nc2cc(C(F)(F)F)nc3cc(C(F)(F)F)ccc23)nc1`, for which the MIC amounted to 1 mg/L (≈ 2.35 µM) in the data set on Enterococcus faecalis [1]; 4 mg/L in the data set on Staphylococcus aureus [3]; 0.25 mg/L (≈ 0.588 µM) with Staphylococcus aureus [4]; 0.125 mg/L (≈ 0.294 µM) in data set [5]; 0.125 mg/L (≈ 0.294 µM) with Staphylococcus aureus [6]; 0.25 mg/L (≈ 0.588 µM) in the data set with Staphylococcus aureus [8]. Also, the MIC in data set [9] is 0.5 mg/L; with Enterococcus faecium, 1 mg/L (≈ 2.35 µM); with Staphylococcus aureus [12] it was 0.25 mg/L (≈ 0.588 µM); with Candida albicans, more than 256 mg/L; in the data set on Escherichia coli, more than 128 mg/L; in the data set with Enterobacter cloacae it was more than 128 mg/L. The MIC is 0.25 mg/L (≈ 0.588 µM) in the data set with Staphylococcus aureus [18], 16 mg/L (≈ 37.6 µM) with Enterococcus faecalis [20], 0.25 mg/L (≈ 0.588 µM) in the data set on Staphylococcus aureus [23] and more than 128 mg/L in the data set with Klebsiella pneumoniae. Besides, the result with Cell membrane [2], in the data set on Cell membrane [13], with Cell membrane [14] and with Cell membrane [19] was Active. Further, the inhibition result with Staphylococcus simulans [7], in the data set with Staphylococcus simulans [16] and with Staphylococcus simulans [21] was “Dde” in each case. For the same compound, the “inhibition (INH)” value with Staphylococcus simulans [10], with Staphylococcus simulans [15], in the data set with Staphylococcus simulans [17] and in the data set with Staphylococcus simulans [22] was 100% each time. In the data set with Staphylococcus aureus [11], this compound yielded an MBC of 8 mg/L (≈ 18.8 µM).
With `O=c1cc(C(F)(F)F)[nH]c2cc(C(F)(F)F)cc(Nc3ccc(F)cn3)c12`, in the data set on Staphylococcus aureus [4], the MIC was found to be 0.125 mg/L (≈ 0.319 µM). For the same compound, the results for the Activity result in the data set with Vero [24] and with Vero [25] were “Non-Toxic” and 20%, respectively. Also, in data set [26], the solubility kinetic at 6 h was 1 µg/mL (≈ 2.56 µM). This compound also yielded a PPB in data set [27] of 99.8%.
